The record followed here is ChEMBL document CHEMBL4028828, “Syntheses of benzophenone-xanthone hybrid polyketides and their antibacterial activities” (2017).

Converted amounts (≈) assume the structure as drawn. The source made the active and inactive calls. The calls are words filed in the database; no cut-off is given here.

Common to all, as to type: functional
The subject of assay [1] is Klebsiella pneumoniae. Kind of assay: Antibacterial activity against Klebsiella pneumoniae NBRC 14940 after overnight incubation by microdilution method. An outline of the steps: (§1)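 Broth microdilution MIC, modified Eloff method. Compounds were dissolved in DMSO (under 5%) and tested in duplicate. Two-fold serial dilution followed by overnight incubation at 37 °C. MIC is the lowest concentration inhibiting growth.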
Background: Dilution methods test growth across graded concentrations, often in twofold steps.

For assay [2], the system named is Escherichia coli. Kind of assay: Antibacterial activity against Escherichia coli NBRC 102203 after overnight incubation by microdilution method. An outline of the steps: as §1
Assay [3] deals with Bacillus subtilis. Kind of assay: Antibacterial activity against Bacillus subtilis NBRC 13719 after overnight incubation by microdilution method. Summed up: as §1
The test system of assay [4] is Staphylococcus aureus. Kind of assay: Antibacterial activity against Staphylococcus aureus NBRC 100910 after overnight incubation by microdilution method. Summed up:
as §1

The mark [5] stands for this setting: Bacillus subtilis, NBRC 13719, read-out: MIC.
Where [6] appears, read: Staphylococcus aureus, NBRC 100910, read-out: MIC.

For the compound `COc1cc(OC)c(C(c2ccccc2)c2c(O)cc(O)c3c(=O)c4ccc(O)cc4oc23)cc1OC` (racemic) [listing 1 of 2 here], the result in assay [1] and in assay [2] was inactive.

On to `COc1cc(OC)c(C(c2ccccc2)c2c(O)cc(O)c3c(=O)c4c(O)cc(O)cc4oc23)cc1OC` (single isomer, unassigned; (+)) [listing 1 of 2 here], for which the result in assay [1] and in assay [2] was inactive.

Consider `COc1cc(OC)c(C(c2ccccc2)c2c(O)cc(O)c3c(=O)c4c(O)cc(O)cc4oc23)cc1OC` (single isomer, unassigned; (-)) [listing 1 of 2 here], for which the result in assay [1] and in assay [2] was inactive.

As to `COc1cc(OC)c(C(c2ccccc2)c2c(O)cc(O)c3c(=O)c4ccccc4oc23)cc1OC` (single isomer, unassigned; (+)) [listing 1 of 2 here], the result in assay [1] and in assay [2] was inactive.

As for `COc1cc(OC)c(C(c2ccccc2)c2c(O)cc(O)c3c(=O)c4ccccc4oc23)cc1OC` (single isomer, unassigned; (-)) [listing 1 of 2 here], the outcome in assay [1] and in assay [2] was inactive.

Consider `COc1cc(OC)c(C(c2ccccc2)c2c(O)cc(O)c3c(=O)c4ccc(O)cc4oc23)cc1OC` (racemic) [listing 2 of 2 here], for which, in assay [3] (setting [5]), the MIC amounted to 12.5 µM (≈ 6.26 µg/mL).

In the case of `COc1cc(O)c2c(=O)c3c(OC)cc(OC)cc3oc2c1`, the MIC in assay [4] (setting [6]) and in assay [3] (setting [5]) was over 100 µM throughout. The outcome in assay [1] and in assay [2] was inactive.

For `O=c1c2ccc(O)cc2oc2cc(O)cc(O)c12`, the results for the MIC in assay [4] (setting [6]) and in assay [3] (setting [5]) were 100 µM (≈ 24.4 µg/mL) and over 100 µM, respectively. Besides, the outcome in assay [1] and in assay [2] was inactive.

Consider `O=c1c2c(O)cc(O)cc2oc2cc(O)cc(O)c12`, for which the values for the MIC in assay [4] (setting [6]) and in assay [3] (setting [5]) were 50 µM (≈ 13 µg/mL) and over 100 µM, respectively. For the same compound, the outcome in assay [1] and in assay [2] was inactive.

Compound `COc1cc(OC)c(C(c2ccccc2)c2c(O)cc(O)c3c(=O)c4ccc(O)cc4oc23)cc1OC` (stereo in doubt; (+)-2) [listing 1 of 2 here] gave an MIC in assay [3] of 10 µM (≈ 5.01 µg/mL).

In turn, `COc1cc(OC)c(C(c2ccccc2)c2c(O)cc(O)c3c(=O)c4ccccc4oc23)cc1OC` (single isomer, unassigned; (-)) [listing 2 of 2 here] yielded an MIC in assay [4] of 50 µM (≈ 24.2 µg/mL).

On to `COc1cc(OC)c2c(=O)c3c(O)cc(OC)c(C(c4ccccc4)c4cc(OC)c(OC)cc4OC)c3oc2c1` (racemic), for which the MIC in assay [4] (setting [6]) and in assay [3] (setting [5]) was over 100 µM each time. In addition, the outcome in assay [1] and in assay [2] was inactive.

With `O=c1c2ccccc2oc2cc(O)cc(O)c12`, the MIC is 100 µM (≈ 22.8 µg/mL) in assay [4] (setting [6]) and over 100 µM in assay [3] (setting [5]). In addition, the result in assay [1] and in assay [2] was inactive.

Regarding `COc1cc(OC)c(C(c2ccccc2)c2c(O)cc(O)c3c(=O)c4c(O)cc(O)cc4oc23)cc1OC` (single isomer, unassigned; (-)) [listing 2 of 2 here], the minimal inhibitory concentration (MIC) in assay [4] (setting [6]) is 12.5 µM (≈ 6.46 µg/mL); in assay [3] (setting [5]) it was 100 µM (≈ 51.7 µg/mL).

`COc1cc(OC)c(C(c2ccccc2)c2c(O)cc(O)c3c(=O)c4ccccc4oc23)cc1OC` (racemic) [listing 1 of 2 here]: the result in assay [1] and in assay [2] was inactive.

Regarding `COc1cc(OC)c(C(c2ccccc2)c2c(O)cc(O)c3c(=O)c4c(O)cc(O)cc4oc23)cc1OC` (single isomer, unassigned; (+)) [listing 2 of 2 here], the MIC in assay [4] is 10 µM (≈ 5.17 µg/mL); in assay [3], 50 µM (≈ 25.8 µg/mL).

With `COc1cc(OC)c(C(O)c2ccccc2)cc1OC` (stereo not drawn), the MIC in assay [4] (setting [6]) and in assay [3] (setting [5]) was over 100 µM each time. For the same compound, the outcome in assay [1] and in assay [2] was inactive.

`COc1cc(OC)c2c(=O)c3c(O)cc(O)c(C(c4ccccc4)c4cc(OC)c(OC)cc4OC)c3oc2c1` (racemic): the MIC in assay [4] (setting [6]) and in assay [3] (setting [5]) was over 100 µM in each case. The outcome in assay [1] and in assay [2] was inactive.

Consider `COc1cc(OC)c2c(=O)c3c(O)cc(O)cc3oc2c1`, for which the MIC in assay [4] (setting [6]) and in assay [3] (setting [5]) was over 100 µM each time. The outcome in assay [1] and in assay [2] was inactive.

Consider `COc1cc(OC)c(C(c2ccccc2)c2c(O)cc(O)c3c(=O)c4ccc(O)cc4oc23)cc1OC` (stereo in doubt; (-)-2) [listing 1 of 2 here], for which the outcome in assay [1] and in assay [2] was inactive.

For the compound `CC1(C)S[C@@H]2[C@H](NC(=O)[C@H](N)c3ccccc3)C(=O)N2[C@H]1C(=O)O` [AMPICILLIN], the MIC in assay [4] (setting [6]) and in assay [3] (setting [5]) was 1.25 µM (≈ 0.437 µg/mL) in each case.

In assay [4], `COc1cc(OC)c(C(c2ccccc2)c2c(O)cc(O)c3c(=O)c4ccccc4oc23)cc1OC` (single isomer, unassigned; (+)) [listing 2 of 2 here] showed an MIC of 10 µM (≈ 4.85 µg/mL).

For `Oc1ccc(O)c(O)c1`, the minimal inhibitory concentration (MIC) in assay [4] (setting [6]) and in assay [3] (setting [5]) was over 100 µM in each case. The outcome in assay [1] and in assay [2] was inactive.

With `COc1cc(OC)c(C(c2ccccc2)c2c(O)cc(O)c3c(=O)c4ccc(O)cc4oc23)cc1OC` (stereo in doubt; (+)-2) [listing 2 of 2 here], the result in assay [1] and in assay [2] was inactive.

In the case of `COc1cc(OC)c(C(c2ccccc2)c2c(O)cc(O)c3c(=O)c4ccccc4oc23)cc1OC` (racemic) [listing 2 of 2 here], the MIC in assay [4] is 25 µM (≈ 12.1 µg/mL); in assay [3] (setting [5]), over 100 µM.

Consider `COc1cc(OC)c(C(c2ccccc2)c2c(O)cc(O)c3c(=O)c4c(O)cc(O)cc4oc23)cc1OC` (racemic), for which the result in assay [1] and in assay [2] was inactive.

On to `NC[C@H]1O[C@H](O[C@H]2[C@H](O)[C@@H](O[C@H]3O[C@H](CO)[C@@H](O)[C@H](N)[C@H]3O)[C@H](N)C[C@@H]2N)[C@H](N)[C@@H](O)[C@@H]1O` [BEKANAMYCIN], for which the MIC in assay [4] (setting [6]) and in assay [3] (setting [5]) was 1.25 µM (≈ 0.604 µg/mL) in each case.

With `COc1cc(OC)c(C(=O)c2ccccc2)cc1OC`, the MIC in assay [4] (setting [6]) and in assay [3] (setting [5]) was over 100 µM in each case. Besides, the outcome in assay [1] and in assay [2] was inactive.

In the case of `COc1cc(OC)c(C(c2ccccc2)c2c(O)cc(O)c3c(=O)c4ccc(O)cc4oc23)cc1OC` (stereo in doubt; (-)-2) [listing 2 of 2 here], in assay [4] (setting [6]), the MIC turned out to be 10 µM (≈ 5.01 µg/mL).

As a reminder, the MIC is the lowest concentration found to suppress growth.
